Test results from ChEMBL document CHEMBL4673249, “Anticancer Effects of Honokiol via Mitochondrial Dysfunction Are Strongly Enhanced by the Mitochondria-Targeting Carrier Berberine” (J Med Chem, 2020).
Calls of active or inactive are those of the source. No cut-off for these calls is given here.

Columns and labels:
[1] = Ratio of HN drug uptake to test compound drug uptake in human HepG2 cells mitochondria at 5 uM after 12 hrs by HPLC analysis; type: ADME; conditions: hepg2, 12 h
In short: (§1)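 HepG2 cells treated with 5 μM compound or honokiol for 12 h. Mitochondria isolated with a kit by centrifugation at 600g then 11000g, 4 °C, 10 min each. Whole-cell and mitochondrial drug measured by HPLC on a C18 column, methanol-0.1% acetic acid (80:20), at 265 nm (derivative) and 210 nm (honokiol). Run thrice.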

[2] = system: A549; experiment: Antiproliferative activity against human A549 cells assessed as reduction in cell viability after 48 hrs by MTT assay; type: functional, cell-based; conditions: A549, 48 h
In short: (§2)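 Cell lines grown at 37 °C in 5% CO2: A2780, A549, HL7702 and PC3 in RPMI 1640; HT29 in McCoy's 5A; HepG2 and PANC-1 in DMEM; all media with 10% FBS and penicillin/streptomycin. Cells seeded and left overnight, then exposed to compound for 48 h. MTT (5 mg/mL solution) added for 4 h at 37 °C, formazan dissolved in DMSO, absorbance read at 570 nm. IC50 taken from viability; run in triplicate.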

[3] = system: HepG2; experiment: Induction of apoptosis in human HepG2 cells assessed as increase in cleaved-caspase 3 protein expression at 1 to 4 uM after 24 hrs by Western blot analysis; type: functional, cell-based; conditions: dose 1-4 µM
In short: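 HepG2 cells lysed in RIPA on ice for 20 min; protein measured by BCA. Lysates run on 10% SDS-PAGE and transferred to PVDF. Membranes blocked in 5% nonfat milk/TBST for 2 h, incubated with primary antibodies overnight at 4 °C, then HRP secondary antibody; bands detected by ECL.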

[4] = system: HepG2; experiment: Induction of apoptosis in human HepG2 cells assessed as viable cells at 2 uM after 24 hrs by annexin V/propidium iodide staining based flow cytometric analysis (reference value: 95.3%); type: functional; conditions: read-out: Activity
[5] = system: HepG2; experiment: Induction of apoptosis in human HepG2 cells assessed as necrotic cells at 1 uM after 24 hrs by annexin V/propidium iodide staining based flow cytometric analysis (reference value: 0.11%); type: functional
[6] = system: HepG2; experiment: Induction of cell death in human HepG2 cells at 3 uM after 24 hrs in presence of 3-MA by MTT assay; type: functional, cell-based
In short: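 HepG2 cells given 3 μM for 24 h together with CQ (10 μM) or 3-MA (1 mM). Viability measured by MTT with absorbance read at 570 nm.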

[7] = system: HepG2; experiment: Induction of apoptosis in human HepG2 cells assessed as late apoptotic cells at 4 uM after 24 hrs by annexin V/propidium iodide staining based flow cytometric analysis (reference value: 3.22%); type: functional
[8] = system: HepG2; experiment: Induction of morphological changes in human HepG2 cells assessed as effect on size of vacuoles at 3 uM after 24 hrs in presence of z-VAD-fmk by microscopic analysis; type: functional, cell-based
In short: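 HepG2 cells preincubated with or without z-VAD-fmk (20 μM, 2 h), then treated with 3 μM compound. Vacuole number and size judged from optical microscopy images.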

[9] = system: HepG2; experiment: Induction of mitochondrial dysfunction in human HepG2 cells assessed as dispersive puncta formation at 2 to 4 uM after 12 hrs by calcein-AM staining based fluorescence microscopic analysis; type: functional, cell-based; conditions: dose 2-4 µM
In short: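 HepG2 cells in glass-bottom plates treated for 12 h. Co-loaded with 1.5 μM calcein-AM and 5 mM CoCl2 in DMEM at 37 °C for 20 min; CoCl2 quenches cytosolic calcein. Washed three times with PBS and imaged by fluorescence microscopy through a 525-nm bandpass filter.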

[10] = system: HepG2; experiment: Induction of apoptosis in human HepG2 cells assessed as early apoptotic cells at 4 uM after 24 hrs in presence of z-VAD-fmk by annexin V/propidium iodide staining based flow cytometric analysis (reference value: 0.86%); type: functional
[11] = system: HepG2; experiment: Antiproliferative activity against human HepG2 cells assessed as reduction in cell viability after 48 hrs by MTT assay; type: functional, cell-based; conditions: HepG2, 48 h; in short: as §2
[12] = system: HT-29; experiment: Induction of morphological changes in human HT29 cells assessed as accumulation of cytoplasmic vacuoles at 4 uM after 24 hrs by optical microscopic method; type: functional, cell-based
In short: (§3)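 Cells grown at 37 °C, 5% CO2 in media with 10% FBS and penicillin/streptomycin, then treated with compound. Cytoplasmic vacuoles judged by optical microscopy. Time course at 4 μM, or 10 h exposure across increasing concentrations.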

[13] = system: HepG2; experiment: Potency index, ratio of HN IC50 to test compound IC50 for antiproliferative activity against human HepG2 cells; type: functional
In short: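 MTT assay after 48 h drug exposure. Cells seeded overnight, MTT (5 mg/mL stock) added for 4 h at 37 °C, formazan dissolved in DMSO, absorbance read at 570 nm. IC50 taken from viability, repeated in triplicate, and the IC50 ratio calculated.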

[14] = system: PANC-1; experiment: Induction of morphological changes in human PANC-1 cells assessed as accumulation of cytoplasmic vacuoles at 4 uM after 24 hrs by optical microscopic method; type: functional, cell-based; in short: as §3
[15] = system: HepG2; experiment: Induction of mitochondrial dysfunction in human HepG2 cells assessed as increase in MPTP opening at 1 to 4 uM after 24 hrs by JC-1 staining based flow cytometric analysis; type: functional, cell-based; conditions: dose 1-4 µM
[16] = Ratio of HN drug uptake to test compound drug uptake in human HepG2 cells at 5 uM after 12 hrs by HPLC analysis; type: ADME, cell-based; conditions: hepg2, 12 h; in short: as §1
[17] = system: A2780; experiment: Induction of morphological changes in human A2780 cells assessed as accumulation of cytoplasmic vacuoles at 4 uM after 24 hrs by optical microscopic method; type: functional, cell-based
[18] = system: HepG2; experiment: Induction of ROS generation in human HepG2 cells at 2 uM measured up to 24 hrs by DCFH-DA staining based flow cytometric analysis; type: functional, cell-based; conditions: time hrs <=24
In short: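 HepG2 cells treated for the stated time, then loaded with 10 μM DCFH-DA in FBS-free medium for 30 min in the dark. Washed twice with PBS, trypsinized, pelleted at 1200 rpm for 5 min, resuspended in PBS and read by flow cytometry. Kit Rosup reagent served as positive agent.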

Ratio [1]: 3.7 | IC50 [2]: 3 µM | IC50 [11]: 1.63 µM | Ratio [16]: 2.5
Structure (SMILES): C=CCc1ccc(O)c(-c2ccc(OCCCCCc3c4[n+](cc5c(OC)c(OC)ccc35)CCc3cc5c(cc3-4)OCO5)c(CC=C)c2)c1.[I-]
Activity [3]: Active | viability at 2 µM [4]: 93.3% | Activity [5]: 0.2% | Activity [6]: Active | Activity [7]: 17.6% | Activity [8]: inactive | Activity [9]: Active | Activity [10]: 6.59% | Activity [12]: Active | Ratio IC50 [13]: 14.6 | Activity [14]: Active | Activity [15]: Active | Activity [17]: Active | Activity [18]: Active
